The values below come from ChEMBL document CHEMBL2346649, “Novel pseudopeptides incorporating a benzodiazepine-based turn mimetic--targeting Mycobacterium tuberculosis ribonucleotide reductase” (Bioorg Med Chem, 2013).

For experiment [1], the target named is T1, Ribonucleoside-diphosphate reductase subunit alpha (Mycobacterium tuberculosis, UniProt P9WH75).
T1 sequence (P9WH75 whole entry): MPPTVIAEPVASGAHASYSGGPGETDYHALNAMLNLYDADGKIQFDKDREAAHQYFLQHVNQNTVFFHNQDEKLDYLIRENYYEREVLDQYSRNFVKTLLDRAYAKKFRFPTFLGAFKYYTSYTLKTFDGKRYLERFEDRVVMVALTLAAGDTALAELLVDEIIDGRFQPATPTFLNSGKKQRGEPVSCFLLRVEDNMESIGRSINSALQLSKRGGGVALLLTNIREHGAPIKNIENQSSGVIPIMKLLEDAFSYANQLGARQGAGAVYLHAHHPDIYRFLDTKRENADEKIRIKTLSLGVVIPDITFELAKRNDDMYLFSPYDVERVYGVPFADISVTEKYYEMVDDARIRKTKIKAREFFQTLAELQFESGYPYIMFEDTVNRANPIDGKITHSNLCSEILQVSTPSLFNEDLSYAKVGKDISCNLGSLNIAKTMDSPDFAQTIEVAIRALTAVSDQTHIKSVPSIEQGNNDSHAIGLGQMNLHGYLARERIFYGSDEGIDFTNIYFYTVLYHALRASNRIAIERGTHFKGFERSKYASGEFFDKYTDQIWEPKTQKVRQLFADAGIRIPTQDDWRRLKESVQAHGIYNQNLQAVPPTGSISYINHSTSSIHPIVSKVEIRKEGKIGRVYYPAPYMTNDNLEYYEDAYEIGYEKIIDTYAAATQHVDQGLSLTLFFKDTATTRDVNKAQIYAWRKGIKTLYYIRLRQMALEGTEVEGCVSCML
The experiment in a line: Displacement of Dansyl-Gly-Ser-Gly-Glu-Asp-Asp-Asp-Trp-Asp-Phe from C-terminal R1 subunit of Mycobacterium tuberculosis ribonucleotide reductase by fluorescence polarization assay. In outline:
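Competitive fluorescence polarization: compounds compete with a fluorescent probe carrying the R2 C-terminal sequence for binding to M. tuberculosis R1, and dissociation constants (KD2) are derived. Compound stocks are 5–25 mM in 100% DMSO.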
In general terms: Fluorescence polarisation rises when a labelled molecule tumbles more slowly, as on binding a larger partner.

A short description of experiment [2]: Inhibition of Mycobacterium tuberculosis ribonucleotide reductase by [3H]CDP assay. In outline:
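CDP reduction is read as cpm. IC50 is the concentration giving a 50% cpm reduction, averaged from three separate experiments with standard deviation.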

Compound `CC(=O)N[C@@H](CCC(=O)O)C(=O)N[C@@H](CC(=O)O)C(=O)N[C@@H](CC(=O)O)C(=O)Nc1cccc2c1N[C@@H](Cc1c[nH]c3ccccc13)C(=O)N(CC(=O)N[C@@H](Cc1ccccc1)C(=O)O)C2` showed a Kd in experiment [1] of 81 µM.
In experiment [2], `CC(=O)N[C@@H](CCC(=O)O)C(=O)N[C@@H](CC(=O)O)C(=O)N[C@@H](CC(=O)O)C(=O)N[C@@H](CC(=O)O)C(=O)Nc1cccc2c1N[C@@H](Cc1c[nH]c3ccccc13)C(=O)N(CC(=O)N[C@@H](Cc1ccccc1)C(=O)O)C2` yielded an IC50 of 64 µM. The compound also came in with a Kd in experiment [1] of 27 µM.
In experiment [1], `CC(=O)N[C@@H](CC(=O)O)C(=O)Nc1cccc2c1N[C@@H](Cc1c[nH]c3ccccc13)C(=O)N(CC(=O)N[C@@H](Cc1ccccc1)C(=O)O)C2` had a Kd greater than 150 µM.
The same measure, in the same setting: under `O=C(O)C[C@H](NC(=O)OCC1c2ccccc2-c2ccccc21)C(=O)Nc1cccc2c1N[C@@H](Cc1c[nH]c3ccccc13)C(=O)N(CC(=O)N[C@@H](Cc1ccccc1)C(=O)O)C2` stands 1.6 µM.
`O=C(O)CN1Cc2cccc(NC(=O)OCC3c4ccccc4-c4ccccc43)c2N[C@@H](Cc2c[nH]c3ccccc23)C1=O` registered an IC50 in experiment [2] of 24 µM. The compound further registered a Kd in experiment [1] of 8.1 µM.
For `O=C(Nc1cccc2c1N[C@@H](Cc1c[nH]c3ccccc13)C(=O)N(CCO)C2)OCC1c2ccccc2-c2ccccc21`, in that order: 171 µM and 26 µM.
Ac-EDDDWDF-OH: half-maximal inhibition in experiment [2] (IC50) required 20 µM. The Kd in experiment [1] is 8.3 µM.

As a reminder, the Kd is the concentration at which binding is half-saturated. Low values mean higher affinity, high ones lower affinity. The term IC50 denotes the concentration that inhibits the measured activity by half.
